Test results from PubChem BioAssay AID602231 (The Scripps Research Institute Molecular Screening Center, 2012).
Active and inactive are the calls of the source.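 The calls were made as follows: active = calcium level giving half maximal force raised by at least 10% versus DMSO, meaning delta pCa50 at or below about -0.041; inactive = the rest.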

Assay: pCa50 shift in permeabilized muscle fibers – porcine papillary fibers, force transducer, mechanism study for cardiac RTF sensitizer project (AID 602231)
Settings: Permeabilized pig cardiac fiber, Ca2+-tension pCa50 shift, at 10 µM; delta pCa50: stronger effect = higher value; maximal force change: measured here: effect on maximal fiber tension
Procedure, shortened: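 assay system = Triton X-100-permeabilized pig left-ventricle papillary muscle fibers, stretched 1.2x | reagent = free Ca2+ series, pCa 8.0–4.5 | signal = fiber tension measured by force transducer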

SMILES	delta pCa50	maximal force change [%]
CCOC(=O)c1sc(N)c(C#N)c1COC(=O)CNC(=O)c1cc(OC)c(OC)c(OC)c1	-0.039 (inactive)	3.3
CCOC(=O)c1cc2n(c1N)-c1ccccc1C2=O	0.01 (inactive)	2.13
Cc1ccc(/C=C2\Oc3c(ccc(O)c3CN3CCN(CCO)CC3)C2=O)cc1	-0.027 (inactive)	-0.5
Cc1cccn2c(=O)c(/C=C3\SC(=S)N(CC(C)C)C3=O)c(NCCCOC(C)C)nc12	-0.003 (inactive)	-9.9
